Assay results reported in ChEMBL document CHEMBL4052832, “Selective Inhibitors of Human Neuraminidase 3” (J Med Chem, 2018).

Tests used:
Sialidase-1 [1] = target: T1, Sialidase-1 (Homo sapiens, UniProt Q99519); experiment: Inhibition of human CathA-IRES-6His-tagged NEU1 expressed in HEK293T cells using 4MU-NANA as substrate preincubated for 15 mins followed by substrate addition measured after 30 mins by fluorescence based assay; assay type: cell-based, HEK-293T
Sialidase-1 [2] = target: T1, Sialidase-1; experiment: Inhibition of human CathA-IRES-6His-tagged NEU1 expressed in HEK293T cells using 4MU-NANA as substrate preincubated for 15 mins followed by substrate addition measured every minute for 30 mins by fluorescence based assay; assay type: cell-based; conditions: hek-293t
Method in brief: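 Ki determination. Enzyme preincubated with serially diluted inhibitor 15 min at 0 °C, then serial 4MU-NANA concentrations added.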

Sialidase-3 = target: T2, Sialidase-3 (Homo sapiens, UniProt Q9UQ49); experiment: Inhibition of human N-terminal MBP-fused NEU3 expressed in Escherichia coli using 4MU-NANA as substrate preincubated for 15 mins followed by substrate addition measured after 30 mins by fluorescence based assay
T2 sequence (Q9UQ49 whole entry): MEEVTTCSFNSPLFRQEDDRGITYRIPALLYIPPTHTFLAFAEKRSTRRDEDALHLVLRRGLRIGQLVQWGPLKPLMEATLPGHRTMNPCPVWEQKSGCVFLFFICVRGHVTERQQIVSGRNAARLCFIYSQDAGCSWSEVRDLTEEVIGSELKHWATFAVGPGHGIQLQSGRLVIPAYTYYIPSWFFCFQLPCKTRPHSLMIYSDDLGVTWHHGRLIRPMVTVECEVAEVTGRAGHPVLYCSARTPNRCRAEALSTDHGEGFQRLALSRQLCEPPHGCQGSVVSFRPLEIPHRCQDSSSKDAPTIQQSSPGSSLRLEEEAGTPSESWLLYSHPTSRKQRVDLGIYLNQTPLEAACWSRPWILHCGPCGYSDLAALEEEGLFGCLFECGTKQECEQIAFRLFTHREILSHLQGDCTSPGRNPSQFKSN

[3] = Octanol-water partition coefficient, log D of compound at pH 7.4 at 10 uM after 2 hrs by LC-MS based shake flask analysis; assay type: physicochemical
Method in brief: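 Shake-flask log D at pH 7.4. Octanol and 0.1 M Tris-HCl pH 7.4, mutually saturated. Compound at 10 μM in buffer with 0.1% DMSO, at two octanol:buffer ratios, each in triplicate.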

Sialidase-4 = target: T3, Sialidase-4 (Homo sapiens, UniProt Q8WWR8); experiment: Inhibition of human N-terminal MBP-fused NEU4 expressed in Escherichia coli using 4MU-NANA as substrate preincubated for 15 mins followed by substrate addition measured after 30 mins by fluorescence based assay
T3 sequence (Q8WWR8 whole entry): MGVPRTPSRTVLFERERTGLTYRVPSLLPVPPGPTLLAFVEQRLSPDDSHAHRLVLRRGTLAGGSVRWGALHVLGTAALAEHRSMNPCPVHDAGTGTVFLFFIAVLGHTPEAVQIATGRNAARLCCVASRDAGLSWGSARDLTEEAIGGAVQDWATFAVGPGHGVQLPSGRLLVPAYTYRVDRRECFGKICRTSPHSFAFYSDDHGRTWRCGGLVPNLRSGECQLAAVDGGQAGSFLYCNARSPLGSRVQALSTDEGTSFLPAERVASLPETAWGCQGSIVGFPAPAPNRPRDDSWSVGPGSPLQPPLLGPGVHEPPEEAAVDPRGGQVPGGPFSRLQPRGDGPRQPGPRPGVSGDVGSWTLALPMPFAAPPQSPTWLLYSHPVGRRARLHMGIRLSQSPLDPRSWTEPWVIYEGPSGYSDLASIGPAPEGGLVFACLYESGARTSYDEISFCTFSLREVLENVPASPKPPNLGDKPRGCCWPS

[4] = Kinetic solubility of compound in Prisma HT 6.5 buffer at pH 7.4 at 10 mM incubated in supersonic bath for 30 mins measured after 24 hrs by LC-MS analysis; assay type: physicochemical; conditions: pH 6.5, in the assay text read “at pH 6.5” for “at pH 7.4”, read-out: Kinetic_solubility
Method in brief: (§1)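 Kinetic solubility. 10 mM DMSO stock diluted 1:100 into 0.1 M Tris-HCl pH 7.4, Prisma HT buffer, or 0.9% NaCl in water (final 1% DMSO). Sonicated 30 min at 25 °C, equilibrated 24 h at 25 °C, filtered (0.2 μm), diluted in MeOH and analysed by LC-MS. Single measurements.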

[5] = Kinetic solubility of compound in 0.9% NaCl at 10 mM incubated in supersonic bath for 30 mins measured after 24 hrs by LC-MS analysis; assay type: physicochemical; conditions: read-out: Kinetic_solubility; method in brief: as §1
[6] = Kinetic solubility of compound in Tris-HCl buffer at pH 7.4 at 10 mM incubated in supersonic bath for 30 mins measured after 24 hrs by LC-MS analysis; assay type: physicochemical; conditions: buffer, pH 7.4, 10000 µM; method in brief: as §1

CC(=O)N[C@H]1[C@H]([C@H](O)[C@H](O)CO)OC(C(=O)O)=C[C@@H]1NC(=N)N [ZANAMIVIR]
IC50 (Sialidase-1 [1]): > 500 µM
Ki (Sialidase-1 [2]): Not Active

CC(=O)N[C@H]1[C@H]([C@H](O)[C@H](O)Cn2cc(-c3ccc(C(=O)O)cc3)nn2)OC(C(=O)O)=C[C@@H]1NC(=O)NCCC(=O)O
IC50 (Sialidase-1 [1]): > 500 µM
IC50 (Sialidase-3): > 500 µM

CC(=O)N[C@H]1[C@H]([C@H](O)[C@H](O)Cn2cc(-c3ccc(Oc4ccccc4)cc3)nn2)OC(C(=O)O)=C[C@@H]1O
IC50 (Sialidase-1 [1]): > 500 µM

CC(=O)N[C@H]1[C@H]([C@H](O)[C@H](O)CO)OC(C(=O)O)=C[C@@H]1O [NEU5AC2EN]
Ki (Sialidase-1 [2]): Not Active
logD at 2 h, 10 µM [3]: < -1.5

CCCCC(=O)NC[C@@H](O)[C@@H](O)[C@@H]1OC(C(=O)O)=C[C@H](O)[C@H]1NC(C)=O
IC50 (Sialidase-4): 220 µM
logD at 2 h, 10 µM [3]: -1

CC(=O)N[C@H]1[C@H]([C@H](O)[C@H](O)Cn2cc(-c3ccc(C(=O)O)cc3)nn2)OC(C(=O)O)=C[C@@H]1N
IC50 (Sialidase-1 [1]): > 500 µM
IC50 (Sialidase-4): > 500 µM
IC50 (Sialidase-3): > 500 µM

COC(=O)C1=C[C@H](O)[C@@H](NC(C)=O)[C@H]([C@H](O)[C@H](O)Cn2cc(-c3ccc(-c4ccccc4)cc3)nn2)O1
solubility kinetic at 24 h, 10000 µM [4]: > 1 µg/mL
logD at 2 h, 10 µM [3]: 2.3
solubility kinetic at 24 h, 10000 µM [5]: > 1 µg/mL
Kinetic_solubility [6]: 1.5 µg/mL

CC(=O)N[C@H]1[C@H]([C@H](O)[C@H](O)Cn2cc(-c3ccc(CO)cc3)nn2)OC(C(=O)O)=C[C@@H]1O
logD at 2 h, 10 µM [3]: < -1.5
